Data on three molecules can be found in publication PMC7644900 (Heliyon, 2020).

Data set [1] concerns P. aeruginosa (ATCC 27853). Briefly: Antibacterial broth-dilution MIC. It is filed as cell-based, Pseudomonas aeruginosa. In outline: (§1)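 Broth-dilution in 96-well plates against S. aureus ATCC 29213, B. cereus ATCC 10876, E. coli ATCC 22922, K. pneumoniae ATCC 13883 and P. aeruginosa. Test compound concentrations spanned 10–100 mM. CTAB served as positive control and DMSO as negative control. Activity was reported as minimum inhibitory concentration.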

A further data set relates to E. coli (ATCC 22922). Description: Antibacterial broth-dilution MIC. It is filed as cell-based, Escherichia coli. In outline:
as §1

The subject of the next data set is B.cereus (ATCC 10876). Description: Antibacterial broth-dilution MIC. It is filed as cell-based, Bacillus cereus. Put shortly:
as §1

A further data set deals with S.aureus (ATCC 29213). Briefly: Antibacterial broth-dilution MIC. In kind it is cell-based, Staphylococcus aureus. In outline: as §1
Data set [2] relates to K. pneumonia (ATCC 13883). Briefly: Antibacterial broth-dilution MIC. It is filed as cell-based, Klebsiella pneumonia. Put shortly:
as §1

Another data set has as its system HaCaT cells. Briefly: In-vitro cytotoxicity MTT assay. In kind it is cell-based, human. Put shortly: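 HaCaT cells in DMEM with FBS, glutamine and penicillin/streptomycin were seeded one day earlier and incubated 24 h. Exposed to test compound (20–1.25 mg/mL), 4% ethyl acetate blank or 20% DMSO control for 24 h at 37 °C, 5% CO2. Morphology was checked by microscopy. After PBS wash, MTT (1 mg/mL) was added for 2 h, dissolved in isopropanol and absorbance read. Mean of 3 wells, ≥3 independent experiments.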

Data set [3] concerns the target T1, bovine serum albumin (BSA) (Bos taurus, UniProt P02769). Description: Competitive BSA binding experiments using site markers warfarin and ibuprofen. The settings on record: 298 K.
Data set [4] deals with T1, bovine serum albumin (BSA). Description: Thermodynamic BSA binding studies. The note with it: for ΔH (enthalpy change) / ΔS (entropy change): van't Hoff, 298-313 K. In outline:
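BSA (10 μM) in phosphate buffer pH 7.4 in a 1.0 cm quartz cuvette. Excitation 295 nm, emission scanned 300–400 nm at 298, 308 and 313 K. Titrated with 15 μL of test compound. Binding constants were taken at each temperature, with ΔG = −RT lnKa. ΔH and ΔS were calculated from the Ka values across the three temperatures.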

Data set [5] has as its target T1, bovine serum albumin (BSA). Briefly: BSA steady state/intrinsic fluorescence quenching study. The settings on record: 298 K; for bimolecular quenching constant Kq x 10^12: pH 7.4, τ0 10^−8 s; for Stern-Volmer constant Ksv x 10^4 / binding constant Ka: phosphate buffer pH 7.4. It is filed as binding. Put shortly:
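BSA (10 μM stock) in phosphate buffer pH 7.4 in a 1.0 cm quartz cuvette at 298 K. Intrinsic fluorescence: excitation 295 nm, scan 300–400 nm, intensity read at 336 nm. Slits were 10 nm (excitation) and 5.0 nm (emission). Titrated with test compound stock (0.001 M) and read after each addition. Ksv and Kq were obtained from Stern-Volmer plots of F0/F versus quencher concentration.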

Data set [6] can be described thus: Critical micelle concentration by pyrene fluorescence probe. The settings on record: 25 °C, pyrene as probe. It is filed as physicochemical. Put shortly: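 Pyrene probe (0.1 mM methanol stock) was dried in vials, then test compound solutions were added to give 1.6 μM final pyrene. Mixed on an orbital shaker for 24 h and measured at 298 K. Excitation 334 nm, emission 350–450 nm, slits 5.0/2.5 nm. CMC was taken from the plot of I1 (373 nm)/I3 (384 nm) versus concentration.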

Where [7] appears, read: in the presence of Ibuprofen (site II marker).
Setting [8] is: in the presence of Warfarin (site I marker).

T1 sequence (P02769 25-607): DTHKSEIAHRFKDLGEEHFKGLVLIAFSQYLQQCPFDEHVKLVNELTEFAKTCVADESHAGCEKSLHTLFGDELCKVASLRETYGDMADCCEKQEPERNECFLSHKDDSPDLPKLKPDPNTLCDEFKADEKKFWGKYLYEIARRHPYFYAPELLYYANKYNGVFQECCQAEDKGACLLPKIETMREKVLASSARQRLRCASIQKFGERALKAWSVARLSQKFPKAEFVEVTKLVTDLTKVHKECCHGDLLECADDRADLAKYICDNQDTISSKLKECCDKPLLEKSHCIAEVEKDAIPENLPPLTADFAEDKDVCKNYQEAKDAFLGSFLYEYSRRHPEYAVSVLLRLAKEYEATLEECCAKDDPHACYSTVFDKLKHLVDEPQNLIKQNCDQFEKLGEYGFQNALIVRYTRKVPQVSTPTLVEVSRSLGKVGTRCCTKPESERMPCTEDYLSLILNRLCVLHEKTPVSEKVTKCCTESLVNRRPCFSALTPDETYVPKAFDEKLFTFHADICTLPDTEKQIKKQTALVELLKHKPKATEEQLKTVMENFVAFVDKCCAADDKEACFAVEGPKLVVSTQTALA

With `CCCCCCCCCCCCCCCC[N+](C)(C)C` [+ve control, Cetyltrimethylammonium bromide, reference compound], the MIC in [1] (Pseudomonas aeruginosa, ATCC27853) stood at 0.171 mM; against E. coli (ATCC 22922) (Escherichia coli, ATCC22922) it was 0.686 mM; in the data set with B.cereus (ATCC 10876) (Bacillus cereus, ATCC10876), 0.0123 mM; in the data set on S.aureus (ATCC 29213) (Staphylococcus aureus, ATCC29213), 0.0152 mM; in data set [2] (Klebsiella pneumoniae, ATCC13883), 0.0107 mM.

Regarding “Didecanoyl 2,2′-disulfanediyldibenzamide [Compound 2]”, the “% Cell Viability” value is 100.0% in the data set with HaCaT cells (2.5, 24 h); 100.0% in the data set on HaCaT cells (5, 24 h); 63.7% in the data set on HaCaT cells (10, 24 h). Besides, in the data set with HaCaT cells (at a concentration of <10 mg/ml), the “toxicity to the cells (in words)” value is on record as “non-toxic”. In addition, the MIC is given as 25.6 mM in [1] (Gram-negative); >25.3 mM in the data set with E. coli (ATCC 22922) (Gram-negative); 2.53 mM against B.cereus (ATCC 10876) (Gram-positive); 5.40 mM in the data set on S.aureus (ATCC 29213) (Gram-positive); 26.3 mM in data set [2] (Gram-negative). The Ka was 429000 M⁻¹ in data set [3] (Blank (no site marker)); 64600 M⁻¹ in data set [3] (setting [7]); 15700 M⁻¹ in data set [3] (setting [8]); 225000 M⁻¹ in data set [4] (298 K); 3580 M⁻¹ in data set [4] (308 K); 405 M⁻¹ in data set [4] (313 K). The “ln Ka” value in data set [4] (298 K) is reported as 12.32; in data set [4] (308 K), 8.18; in [4] (313 K) it was 6.00. Further, the “ΔG (free energy)” value was -30.60 KJmol^−1 in data set [4] (298 K), -20.76 KJmol^−1 in [4] (308 K) and -15.77 KJmol^−1 in data set [4] (313 K). Besides, in [4], the “ΔH (enthalpy change)” value is on record as -325.26 KJmol^−1. For the same molecule, the “ΔS (entropy change)” value in data set [4] is given as -988.78 Jmol^−1K^−1. Besides, in [5], the “bimolecular quenching constant Kq x 10^12” value was 2.26 x 10^12 M^−1s^−1. Further, the “Stern-Volmer constant Ksv x 10^4” value in [5] is 2.26 x 10^4 M^−1. The “binding constant Ka” value in [5] worked out at 225000 M⁻¹.

Take “Dioctyl 2,2′-disulfanediyldibenzamide [Compound 1]”: the “% Cell Viability” value in the data set on HaCaT cells (2.5, 24 h) amounted to 82.9%; with HaCaT cells (5, 24 h) it was 62.6%; in the data set on HaCaT cells (10, 24 h) it was 23.0%; with HaCaT cells (20, 24 h) it was 18.4%. For the same molecule, the “cell death by changes in cell morphology” value with HaCaT cells (microscopy, 10 mg/ml (Figure 5)) is “considerable amount of cell death”. The MIC in data set [1] (Gram-negative) is reported as >15.6 mM; in the data set with E. coli (ATCC 22922) (Gram-negative), 21.4 mM; in the data set on B.cereus (ATCC 10876) (Gram-positive) it was 3.12 mM; in the data set with S.aureus (ATCC 29213) (Gram-positive), 12.5 mM; in [2] (Gram-negative), 25.3 mM. The Ka in data set [3] (Blank (no site marker)) was 5060 M⁻¹; in data set [3] (setting [7]), 2110 M⁻¹; in [3] (setting [8]), 4950 M⁻¹; in data set [4] (298 K) it was 5470 M⁻¹; in data set [4] (308 K) it was 3250 M⁻¹; in [4] (313 K), 461 M⁻¹. Moreover, the “ln Ka” value came to 8.61 in [4] (298 K), 8.09 in data set [4] (308 K) and 6.13 in data set [4] (313 K). Besides, the “ΔG (free energy)” value is -21.68 KJmol^−1 in data set [4] (298 K), -18.73 KJmol^−1 in data set [4] (308 K) and -17.26 KJmol^−1 in [4] (313 K). Besides, the “ΔH (enthalpy change)” value in data set [4] is on record as -109.5 KJmol^−1. For the same molecule, in data set [4], the “ΔS (entropy change)” value is -294.7 Jmol^−1K^−1. The “bimolecular quenching constant Kq x 10^12” value in data set [5] is on record as 7.45 x 10^12 M^−1s^−1. In addition, in [5], the “Stern-Volmer constant Ksv x 10^4” value is listed as 7.45 x 10^4 M^−1. For the same molecule, the “binding constant Ka” value in data set [5] was determined as 5470 M⁻¹. The molecule further returned a CMC in data set [6] of 0.163 mM.
